Laboratory results published in ChEMBL document CHEMBL5653631, “A Potent and Selective ULK1 Inhibitor Suppresses Autophagy and Sensitizes Cancer Cells to Nutrient Stress” (iScience, 2018).

How the values were obtained:
[1] = biological target: Protein kinase C delta type (Homo sapiens) (UniProt Q05655); experiment: Inhibition of human recombinant PKCd at 500 nM in presence of ATP by radiometric assay relative to control
[2] = biological target: Serine/threonine-protein kinase 35 (Homo sapiens) (UniProt Q8TDR2); experiment: Inhibition of human recombinant CLIK1 at 500 nM in presence of ATP by radiometric assay relative to control
[3] = biological target: T1, MAPK/MAK/MRK overlapping kinase (Homo sapiens) (UniProt Q9UQ07); experiment: Inhibition of human recombinant MOK at 500 nM in presence of ATP by radiometric assay relative to control
T1 sequence (whole entry): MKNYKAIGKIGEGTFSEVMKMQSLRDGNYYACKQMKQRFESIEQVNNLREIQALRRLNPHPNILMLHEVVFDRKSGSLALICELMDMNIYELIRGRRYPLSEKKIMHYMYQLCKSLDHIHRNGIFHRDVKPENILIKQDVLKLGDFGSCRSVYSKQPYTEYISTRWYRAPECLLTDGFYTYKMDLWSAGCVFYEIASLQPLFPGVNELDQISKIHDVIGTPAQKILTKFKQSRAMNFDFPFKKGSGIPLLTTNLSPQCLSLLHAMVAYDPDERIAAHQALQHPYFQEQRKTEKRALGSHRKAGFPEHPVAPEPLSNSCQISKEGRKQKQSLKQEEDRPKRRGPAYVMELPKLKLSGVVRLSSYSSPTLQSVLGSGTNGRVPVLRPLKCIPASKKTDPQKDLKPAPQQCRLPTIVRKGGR

[4] = biological target: Non-receptor tyrosine-protein kinase TYK2 (Homo sapiens) (UniProt P29597); experiment: Inhibition of human recombinant TYK2 at 500 nM in presence of ATP by radiometric assay relative to control
[5] = biological target: cAMP-dependent protein kinase catalytic subunit beta (Homo sapiens) (UniProt P22694); experiment: Inhibition of human recombinant PKACbeta at 15 nM in presence of ATP by radiometric assay relative to control
[6] = biological target: Myosin light chain kinase 2, skeletal/cardiac muscle (Homo sapiens) (UniProt Q9H1R3); experiment: Inhibition of human recombinant skMLCK at 15 nM in presence of ATP by radiometric assay relative to control
[7] = biological target: Calcium/calmodulin-dependent protein kinase kinase 1 (Homo sapiens) (UniProt Q8N5S9); experiment: Inhibition of human recombinant CaMKK1 at 15 nM related to control ULK1
[8] = biological target: Serine-protein kinase ATM (Homo sapiens) (UniProt Q13315); experiment: Inhibition of human recombinant ATM at 15 nM in presence of ATP by radiometric assay relative to control
How it was run: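 Panel of 327 recombinant human kinases, each assayed in vitro by radiometric activity assay in duplicate at a single inhibitor concentration per compound, chosen with reference to its ULK1 inhibition. Activity remaining was expressed as percent of vehicle control, and percent inhibition was calculated as 100 minus percent activity remaining.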

[9] = biological target: Insulin receptor-related protein (Homo sapiens) (UniProt P14616); experiment: Inhibition of human recombinant IRR at 15 nM in presence of ATP by radiometric assay relative to control
[10] = biological target: T2, NUAK family SNF1-like kinase 1 (Homo sapiens) (UniProt O60285); experiment: Inhibition of human recombinant NuaK1 at 15 nM in presence of ATP by radiometric assay relative to control
T2 sequence (whole entry): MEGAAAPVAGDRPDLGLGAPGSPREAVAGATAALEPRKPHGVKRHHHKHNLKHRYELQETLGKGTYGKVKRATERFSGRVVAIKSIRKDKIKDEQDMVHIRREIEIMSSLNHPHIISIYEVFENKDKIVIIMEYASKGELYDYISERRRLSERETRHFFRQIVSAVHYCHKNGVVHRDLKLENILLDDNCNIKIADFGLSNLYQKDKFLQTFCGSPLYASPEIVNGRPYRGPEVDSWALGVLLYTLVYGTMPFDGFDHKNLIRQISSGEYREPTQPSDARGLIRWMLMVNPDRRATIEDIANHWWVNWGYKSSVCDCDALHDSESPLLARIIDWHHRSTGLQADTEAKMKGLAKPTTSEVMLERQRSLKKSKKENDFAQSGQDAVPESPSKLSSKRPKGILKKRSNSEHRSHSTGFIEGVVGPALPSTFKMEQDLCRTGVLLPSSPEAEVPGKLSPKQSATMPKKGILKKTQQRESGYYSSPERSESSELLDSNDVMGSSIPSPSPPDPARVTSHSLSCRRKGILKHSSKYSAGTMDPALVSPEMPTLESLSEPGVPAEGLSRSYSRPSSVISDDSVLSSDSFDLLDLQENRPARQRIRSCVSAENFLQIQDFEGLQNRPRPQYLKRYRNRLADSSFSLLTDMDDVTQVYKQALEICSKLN

[11] = biological target: Serine/threonine-protein kinase 26 (Homo sapiens) (UniProt Q9P289); experiment: Inhibition of human recombinant MST4 at 40 nM related to control ULK1
[12] = biological target: Rho-associated protein kinase 2 (Homo sapiens) (UniProt O75116); experiment: Inhibition of human recombinant ROCK2 at 40 nM related to control ULK1
Sequence of Rho-associated protein kinase 2 (Homo sapiens) (O75116 whole entry, looked up): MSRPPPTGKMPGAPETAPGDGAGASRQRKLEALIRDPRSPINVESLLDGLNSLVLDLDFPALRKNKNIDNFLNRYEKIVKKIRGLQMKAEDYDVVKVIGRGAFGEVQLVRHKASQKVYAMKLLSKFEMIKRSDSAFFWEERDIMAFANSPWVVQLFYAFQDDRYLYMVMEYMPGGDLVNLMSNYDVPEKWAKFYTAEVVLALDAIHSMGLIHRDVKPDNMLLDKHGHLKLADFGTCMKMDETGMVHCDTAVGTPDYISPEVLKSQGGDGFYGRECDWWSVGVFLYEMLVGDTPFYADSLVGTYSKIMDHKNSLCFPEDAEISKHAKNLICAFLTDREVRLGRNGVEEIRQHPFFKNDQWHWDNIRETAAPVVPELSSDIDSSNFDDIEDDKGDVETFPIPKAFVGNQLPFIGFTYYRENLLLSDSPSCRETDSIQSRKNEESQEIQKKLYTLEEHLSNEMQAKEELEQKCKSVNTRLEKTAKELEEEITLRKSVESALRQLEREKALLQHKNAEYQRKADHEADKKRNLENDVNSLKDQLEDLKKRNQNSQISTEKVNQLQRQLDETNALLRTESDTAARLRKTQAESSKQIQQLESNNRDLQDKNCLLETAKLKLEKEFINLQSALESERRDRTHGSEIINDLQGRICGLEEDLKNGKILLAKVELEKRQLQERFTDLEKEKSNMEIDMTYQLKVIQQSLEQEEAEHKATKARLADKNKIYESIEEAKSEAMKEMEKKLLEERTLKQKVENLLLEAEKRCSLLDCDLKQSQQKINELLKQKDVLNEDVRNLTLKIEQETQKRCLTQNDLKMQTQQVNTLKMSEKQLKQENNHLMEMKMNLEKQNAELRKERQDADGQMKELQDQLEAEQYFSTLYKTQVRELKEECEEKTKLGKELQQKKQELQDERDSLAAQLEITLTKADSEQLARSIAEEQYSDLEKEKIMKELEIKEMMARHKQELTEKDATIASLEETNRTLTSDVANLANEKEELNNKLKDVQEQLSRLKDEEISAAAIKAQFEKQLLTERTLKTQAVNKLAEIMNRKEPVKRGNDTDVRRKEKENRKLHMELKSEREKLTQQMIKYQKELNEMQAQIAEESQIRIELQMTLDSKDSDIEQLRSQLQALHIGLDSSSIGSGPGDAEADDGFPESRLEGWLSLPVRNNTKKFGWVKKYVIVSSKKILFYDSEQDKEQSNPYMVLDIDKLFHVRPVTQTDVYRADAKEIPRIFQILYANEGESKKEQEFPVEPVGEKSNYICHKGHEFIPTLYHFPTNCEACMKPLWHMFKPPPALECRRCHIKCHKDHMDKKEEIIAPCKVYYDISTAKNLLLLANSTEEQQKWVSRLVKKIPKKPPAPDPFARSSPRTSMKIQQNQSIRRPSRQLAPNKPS

Sequence of Protein kinase C delta type (Homo sapiens) (Q05655 whole entry, looked up): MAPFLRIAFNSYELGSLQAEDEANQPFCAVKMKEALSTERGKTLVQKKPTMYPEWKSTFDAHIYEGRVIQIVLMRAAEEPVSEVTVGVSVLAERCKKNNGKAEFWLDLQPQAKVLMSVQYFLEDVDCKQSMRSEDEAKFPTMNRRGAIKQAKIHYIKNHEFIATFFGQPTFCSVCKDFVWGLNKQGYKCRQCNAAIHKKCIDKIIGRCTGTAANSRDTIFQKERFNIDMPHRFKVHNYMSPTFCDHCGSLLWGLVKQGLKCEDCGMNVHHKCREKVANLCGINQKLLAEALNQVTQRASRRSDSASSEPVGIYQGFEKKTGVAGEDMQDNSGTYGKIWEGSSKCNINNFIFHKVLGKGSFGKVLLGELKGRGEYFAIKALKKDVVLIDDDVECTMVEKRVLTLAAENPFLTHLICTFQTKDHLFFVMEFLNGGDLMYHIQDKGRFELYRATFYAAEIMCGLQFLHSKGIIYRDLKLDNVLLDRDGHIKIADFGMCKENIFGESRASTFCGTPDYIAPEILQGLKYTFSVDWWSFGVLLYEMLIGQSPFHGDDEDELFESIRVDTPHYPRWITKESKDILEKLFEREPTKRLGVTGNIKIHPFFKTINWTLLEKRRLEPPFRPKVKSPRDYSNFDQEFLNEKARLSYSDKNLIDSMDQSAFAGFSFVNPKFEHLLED
Sequence of Calcium/calmodulin-dependent protein kinase kinase 1 (Homo sapiens) (Q8N5S9 whole entry, looked up): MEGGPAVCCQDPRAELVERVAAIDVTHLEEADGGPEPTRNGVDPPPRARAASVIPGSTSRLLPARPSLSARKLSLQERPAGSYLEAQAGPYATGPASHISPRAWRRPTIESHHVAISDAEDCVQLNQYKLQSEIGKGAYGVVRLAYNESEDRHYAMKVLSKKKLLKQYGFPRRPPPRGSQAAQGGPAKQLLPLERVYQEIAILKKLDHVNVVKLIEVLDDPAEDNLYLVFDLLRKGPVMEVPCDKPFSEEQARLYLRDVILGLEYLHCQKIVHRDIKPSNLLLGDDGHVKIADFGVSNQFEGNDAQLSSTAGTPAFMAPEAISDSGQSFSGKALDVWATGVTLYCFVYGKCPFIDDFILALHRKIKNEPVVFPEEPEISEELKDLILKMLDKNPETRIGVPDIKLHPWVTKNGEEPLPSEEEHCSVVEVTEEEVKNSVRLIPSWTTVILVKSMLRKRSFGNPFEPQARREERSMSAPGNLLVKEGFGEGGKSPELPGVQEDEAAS
Sequence of Serine/threonine-protein kinase 35 (Homo sapiens) (Q8TDR2 whole entry): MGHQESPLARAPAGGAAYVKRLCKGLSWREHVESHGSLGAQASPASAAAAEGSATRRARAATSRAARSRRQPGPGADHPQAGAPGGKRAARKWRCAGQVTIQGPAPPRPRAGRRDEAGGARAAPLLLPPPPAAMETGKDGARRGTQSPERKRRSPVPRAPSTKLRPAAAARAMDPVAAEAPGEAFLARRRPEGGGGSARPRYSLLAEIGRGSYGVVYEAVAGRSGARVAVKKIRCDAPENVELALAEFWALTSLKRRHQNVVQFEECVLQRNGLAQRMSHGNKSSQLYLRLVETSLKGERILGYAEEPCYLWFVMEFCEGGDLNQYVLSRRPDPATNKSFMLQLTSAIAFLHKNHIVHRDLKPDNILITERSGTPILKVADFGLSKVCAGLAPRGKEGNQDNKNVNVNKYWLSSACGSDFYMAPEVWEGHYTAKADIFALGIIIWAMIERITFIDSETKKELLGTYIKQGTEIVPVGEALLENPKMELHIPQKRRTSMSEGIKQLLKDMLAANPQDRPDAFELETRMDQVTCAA
Sequence of Myosin light chain kinase 2, skeletal/cardiac muscle (Homo sapiens) (Q9H1R3 whole entry): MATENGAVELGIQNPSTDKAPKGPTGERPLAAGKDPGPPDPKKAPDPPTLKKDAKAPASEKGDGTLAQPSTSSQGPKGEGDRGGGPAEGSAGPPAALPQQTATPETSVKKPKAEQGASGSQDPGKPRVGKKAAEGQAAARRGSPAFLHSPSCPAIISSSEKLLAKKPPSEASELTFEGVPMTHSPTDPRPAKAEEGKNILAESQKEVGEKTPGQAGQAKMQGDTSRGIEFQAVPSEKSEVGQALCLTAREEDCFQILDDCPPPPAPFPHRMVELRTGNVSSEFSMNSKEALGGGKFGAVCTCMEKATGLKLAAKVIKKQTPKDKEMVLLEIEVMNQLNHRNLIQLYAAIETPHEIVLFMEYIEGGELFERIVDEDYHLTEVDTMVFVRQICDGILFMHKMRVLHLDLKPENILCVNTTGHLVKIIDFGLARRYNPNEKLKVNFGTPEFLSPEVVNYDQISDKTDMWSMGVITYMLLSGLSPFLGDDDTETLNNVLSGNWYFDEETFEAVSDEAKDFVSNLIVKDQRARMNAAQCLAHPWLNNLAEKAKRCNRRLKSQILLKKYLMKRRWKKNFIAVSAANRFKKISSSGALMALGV
Sequence of Insulin receptor-related protein (Homo sapiens) (P14616 27-742 limits assumed): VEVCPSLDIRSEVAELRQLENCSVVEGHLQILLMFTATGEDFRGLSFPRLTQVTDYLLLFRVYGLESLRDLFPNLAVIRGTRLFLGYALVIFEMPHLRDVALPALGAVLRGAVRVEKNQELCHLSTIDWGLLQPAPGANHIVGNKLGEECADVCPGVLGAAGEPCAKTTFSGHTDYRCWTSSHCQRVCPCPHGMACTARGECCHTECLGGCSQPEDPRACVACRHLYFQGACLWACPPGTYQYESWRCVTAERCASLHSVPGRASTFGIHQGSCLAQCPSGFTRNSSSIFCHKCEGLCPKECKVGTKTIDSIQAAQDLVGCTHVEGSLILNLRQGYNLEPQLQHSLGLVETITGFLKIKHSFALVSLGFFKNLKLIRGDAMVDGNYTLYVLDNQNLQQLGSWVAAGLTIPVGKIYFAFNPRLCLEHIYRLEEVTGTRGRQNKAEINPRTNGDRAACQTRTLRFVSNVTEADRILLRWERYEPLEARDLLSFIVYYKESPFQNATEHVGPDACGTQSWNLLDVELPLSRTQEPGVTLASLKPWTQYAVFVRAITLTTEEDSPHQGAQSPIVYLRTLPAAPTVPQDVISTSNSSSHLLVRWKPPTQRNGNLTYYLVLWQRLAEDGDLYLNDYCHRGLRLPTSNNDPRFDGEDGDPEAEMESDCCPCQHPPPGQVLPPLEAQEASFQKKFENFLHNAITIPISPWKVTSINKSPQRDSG
Sequence of Insulin receptor-related protein (Homo sapiens) (P14616 747-1297 limits assumed): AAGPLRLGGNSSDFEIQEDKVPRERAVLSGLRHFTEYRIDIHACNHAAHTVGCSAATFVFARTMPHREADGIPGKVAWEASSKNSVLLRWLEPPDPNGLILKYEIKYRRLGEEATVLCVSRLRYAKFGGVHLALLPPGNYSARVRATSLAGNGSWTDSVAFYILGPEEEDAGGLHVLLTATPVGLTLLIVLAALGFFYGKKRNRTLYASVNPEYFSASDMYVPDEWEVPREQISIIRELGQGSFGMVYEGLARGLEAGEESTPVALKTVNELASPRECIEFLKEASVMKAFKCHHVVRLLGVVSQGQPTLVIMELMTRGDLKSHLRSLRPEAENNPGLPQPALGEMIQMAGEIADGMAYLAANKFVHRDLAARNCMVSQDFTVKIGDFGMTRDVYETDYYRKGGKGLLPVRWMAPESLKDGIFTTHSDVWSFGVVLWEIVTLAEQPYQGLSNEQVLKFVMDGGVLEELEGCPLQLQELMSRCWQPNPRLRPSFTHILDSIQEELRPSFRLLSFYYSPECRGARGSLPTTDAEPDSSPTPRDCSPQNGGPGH

CNC(=O)c1ccccc1Oc1nc(Nc2cc(OC)c(OC)c(OC)c2)ncc1Br gave an inhibition [1] of 3%, an inhibition [2] of 3% and an inhibition [3] of 2%. For the same compound, the inhibition [4] was 78%.

For CC(C)[C@H](NC(=O)c1cc(-c2cnn3cc(-c4ccc(OCCN5CCCCC5)cc4)cnc23)cs1)C(F)(F)F, the inhibition [5] was 0%, the inhibition [6] was 11% and the fold change (FC) [7] was 0. It also gave an inhibition [8] of 6%, an inhibition [9] of 2% and an inhibition [10] of 27%.

Compound O=C(N[C@@H](C1CC1)C(F)(F)F)c1cc(-c2cnn3cc(-c4ccc(F)cc4)cnc23)cs1 has a fold change (FC) [11] of 0 and a fold change (FC) [12] of 0.03.
